Experiment [1] concerns the target T1, Autotaxin (Homo sapiens, UniProt Q13822). As to the kind of experiment: Inhibition of C-terminal FLAG tagged human recombinant ATX expressed in insect sf9 cells using FS-3 as substrate measured every 2 mins for 60 mins by FRET assay. Summed up:
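Dose response over 0.03 to 30 μM compound, 10 nM human FLAG-fusion ATX, 1 μM FS-3 in pH 8.0 Tris/BSA assay buffer. Fluorescence at 485/520 nm every 2 min for 60 min at 37 °C, normalized to no-ATX and no-compound controls. IC50 by non-linear regression. Triplicate.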

Experiment [2] addresses T1, Autotaxin. As to the kind of experiment: Inhibition of C-terminal FLAG tagged human recombinant ATX expressed in insect sf9 cells at 10 uM using FS-3 as substrate measured every 2 mins for 60 mins by FRET assay. Summed up: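 10 μM compound with 10 nM human FLAG-fusion ATX in pH 8.0 Tris buffer (30 μM BSA, 1 mM CaCl2, 1 mM MgCl2, 5 mM KCl, 140 mM NaCl) and 1 μM FS-3. Fluorescence at ex 485/em 520 nm read every 2 min for 60 min at 37 °C. Normalized to no-ATX (0%) and ATX without compound (100%). Triplicate.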

In experiment [3] the target is T2, Ectonucleotide pyrophosphatase/phosphodiesterase family member 7 (Homo sapiens) (UniProt Q6UWV6).
T2 sequence (whole entry): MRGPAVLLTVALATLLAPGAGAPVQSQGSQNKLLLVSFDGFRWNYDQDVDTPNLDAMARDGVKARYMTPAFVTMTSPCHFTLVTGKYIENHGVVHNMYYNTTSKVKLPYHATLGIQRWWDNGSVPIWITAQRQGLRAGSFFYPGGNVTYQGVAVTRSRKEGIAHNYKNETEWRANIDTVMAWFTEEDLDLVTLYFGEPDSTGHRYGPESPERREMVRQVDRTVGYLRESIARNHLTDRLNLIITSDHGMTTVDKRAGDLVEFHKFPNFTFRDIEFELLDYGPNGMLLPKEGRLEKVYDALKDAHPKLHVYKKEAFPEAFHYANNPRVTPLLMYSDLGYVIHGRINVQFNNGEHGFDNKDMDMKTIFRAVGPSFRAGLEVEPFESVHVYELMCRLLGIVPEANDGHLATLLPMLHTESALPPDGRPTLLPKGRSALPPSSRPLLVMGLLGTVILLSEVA
As to the kind of experiment: Inhibition of C-terminal FLAG tagged human recombinant NPP7 expressed in insect sf9 cells assessed as remaining enzyme activity response at 10 uM using pNPPC as substrate measured every 2 mins for 1 hr by […]. The procedure, abridged:
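Human FLAG-fusion NPP7 (10 nM final) with 10 μM compound and 10 μM pNPPC in 50 mM Tris-HCl, 150 mM NaCl, 10 mM taurocholate, pH 8. Absorbance at 405 nm, 37 °C, every 2 min for an hour. Background subtracted. Mean percent of enzyme-only response (no-enzyme = 0%). Triplicate.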

The target of experiment [4] is T1, Autotaxin. As to the kind of experiment: Inhibition of C-terminal FLAG tagged human recombinant ATX expressed in insect sf9 cells at 10 uM using pNP-TMP as substrate measured every 2 mins for 60 mins by absorbance.
In experiment [5] the target is T3, Glycerophosphocholine cholinephosphodiesterase ENPP6 (Homo sapiens) (UniProt Q6UWR7).
T3 sequence (whole entry): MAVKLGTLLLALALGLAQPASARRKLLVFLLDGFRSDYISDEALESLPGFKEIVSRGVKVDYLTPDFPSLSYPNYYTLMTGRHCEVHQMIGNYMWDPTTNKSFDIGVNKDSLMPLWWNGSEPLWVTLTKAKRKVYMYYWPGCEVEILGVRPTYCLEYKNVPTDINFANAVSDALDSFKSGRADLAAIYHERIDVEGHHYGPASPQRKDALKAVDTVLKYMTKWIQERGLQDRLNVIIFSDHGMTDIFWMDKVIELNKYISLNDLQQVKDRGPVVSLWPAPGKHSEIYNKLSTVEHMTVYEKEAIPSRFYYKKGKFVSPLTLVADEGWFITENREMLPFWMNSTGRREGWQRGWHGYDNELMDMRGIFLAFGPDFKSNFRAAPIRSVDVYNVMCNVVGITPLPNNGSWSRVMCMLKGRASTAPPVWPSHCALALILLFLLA
As to the kind of experiment: Inhibition of C-terminal FLAG tagged human recombinant NPP6 expressed in insect sf9 cells assessed as remaining enzyme activity response at 10 uM using pNPPC as substrate measured every 2 mins for 1 hr by […]. Summed up:
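Final 10 nM human FLAG-fusion NPP6, 10 μM compound, 10 μM pNPPC in 500 mM NaCl, 100 mM Tris-HCl, 0.05% Triton X-100, pH 9. A405 at 37 °C every 2 min for 1 h. Background absorbance subtracted. Mean percent response relative to enzyme-only control (no-enzyme = 0%). Triplicate.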

Experiment [6] has as its target T1, Autotaxin. As to the kind of experiment: Inhibition of C-terminal FLAG tagged human recombinant ATX expressed in insect sf9 cells using pNP-TMP as substrate measured every 2 mins for 60 mins by absorbance. Summed up:
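Dose response 0.03 to 30 μM compound against 10 nM human FLAG-fusion ATX with 1 mM pNP-TMP in pH 8.0 Tris/BSA buffer. A405 every 2 min for 60 min at 37 °C, normalized to no-enzyme and uninhibited controls. IC50 by non-linear regression. Triplicate.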

The IC50 is the concentration at which inhibition is half-maximal. A word on the inhibition: it is the drop in the measured response relative to a control, in per cent.

The structures appear in SMILES notation.

Turning to `O=C(COc1cc(Cl)cc(Cl)c1)N1CCN(c2ccc([N+](=O)[O-])cc2)CC1`, the half-maximal inhibitory concentration (IC50) at Autotaxin [1] was determined as 2.3 µM. Moreover, the inhibition on Autotaxin [2] was found to be 63%; on Autotaxin [4], 20.4%. In addition, the figures for the Activity in experiment [3] and in experiment [5] were 93.1% and 95.8%, respectively.

In the case of `O=C(COc1ccc(Cl)cc1Cl)N1CCN(c2cccc([N+](=O)[O-])c2)CC1`, the IC50 at Autotaxin [1] is 3.4 µM. The inhibition was determined as 73.2% on Autotaxin [2] and 7.3% at Autotaxin [4]. The Activity in experiment [3] was 89.5%; in experiment [5] it was 89.8%.

For `O=C(COc1ccc(Cl)cc1)N1CCN(c2ccc([N+](=O)[O-])cc2)CC1`, the IC50 at Autotaxin [1] stood at 2.2 µM. Further, the inhibition on Autotaxin [2] is 76%; on Autotaxin [4], 19.9%. In addition, the Activity in experiment [3] came out at 114%; in experiment [5], 94%.

As for `O=C(O)c1ccccc1N1CCN(C(=O)COc2cc(Cl)cc(Cl)c2)CC1`, the IC50 at Autotaxin [1] was found to be 2.2 µM. Further, the inhibition was 59.8% at Autotaxin [2] and 23.4% at Autotaxin [4]. The Activity came to 90.2% in experiment [3] and 91% in experiment [5].

For the compound `O=C(COc1ccc(C(F)(F)F)cc1)N1CCN(c2ccccc2[N+](=O)[O-])CC1`, the IC50 is 4.7 µM at Autotaxin [1] and 11.3 µM on Autotaxin [6]. Also, the figures for the inhibition on Autotaxin [2] and at Autotaxin [4] were 72.6% and 44.7%, respectively.

Regarding `O=C(O)c1cccc(N2CCN(C(=O)COc3ccc(Cl)cc3)CC2)c1`, the 50% inhibitory concentration (IC50) on Autotaxin [1] stood at 3.7 µM; at Autotaxin [6] it was 6.2 µM. Moreover, the figures for the inhibition at Autotaxin [2] and at Autotaxin [4] were 79.8% and 56.6%, respectively. The Activity turned out to be 89.2% in experiment [3] and 93.4% in experiment [5].

Take `O=C(CCCOc1ccc(Cl)cc1Cl)N1CCN(c2ccc([N+](=O)[O-])cc2)CC1`: the IC50 on Autotaxin [1] was 4 µM. Moreover, the inhibition on Autotaxin [2] was found to be 65.5%; on Autotaxin [4] it was 27.7%. The Activity in experiment [3] came to 86.3%; in experiment [5], 92.2%.

Consider `O=C(O)c1ccccc1N1CCN(C(=O)COc2ccc(C(F)(F)F)cc2)CC1`, for which the IC50 on Autotaxin [1] amounted to 1.8 µM. Further, the inhibition on Autotaxin [2] came to 89.1%; on Autotaxin [4], 43.7%. Moreover, the Activity in experiment [3] came to 90.5%; in experiment [5] it was 97.6%.

For `O=C(COc1cc(Cl)cc(Cl)c1)N1CCN(c2ccccc2[N+](=O)[O-])CC1`, the figures for the IC50 at Autotaxin [1] and on Autotaxin [6] were 3 µM and 11.4 µM, respectively. Further, the inhibition at Autotaxin [2] was found to be 77.7%; at Autotaxin [4], 46.8%. Also, the results for the Activity in experiment [3] and in experiment [5] were 99% and 93.4%, respectively.

As for `O=C(COc1ccc(Cl)cc1Cl)N1CCN(c2ccc([N+](=O)[O-])cc2)CC1`, on Autotaxin [1], the IC50 was found to be 3.7 µM. Also, the inhibition at Autotaxin [2] is 51.8%. The values for the Activity in experiment [3] and in experiment [5] were 103% and 92.2%, respectively.

With `O=C(O)c1cccc(N2CCN(C(=O)COc3cccc(C(F)(F)F)c3)CC2)c1`, the IC50 on Autotaxin [1] stood at 2.2 µM. Also, the inhibition was found to be 67.1% on Autotaxin [2] and 37.9% at Autotaxin [4]. For the same compound, the results for the Activity in experiment [3] and in experiment [5] were 87.3% and 89.2%, respectively.

For the compound `O=C(O)c1cccc(N2CCN(C(=O)COc3ccc(Cl)cc3Cl)CC2)c1`, the IC50 at Autotaxin [1] is 2.1 µM. For the same compound, the inhibition at Autotaxin [2] amounted to 76.1%; at Autotaxin [4] it was 29.5%. Besides, the Activity in experiment [3] worked out at 103%; in experiment [5] it was 95.2%.

In the case of `O=C(O)c1cccc(N2CCN(C(=O)COc3cc(Cl)cc(Cl)c3)CC2)c1`, the IC50 on Autotaxin [1] was found to be 7.3 µM; on Autotaxin [6] it was 5.2 µM. In addition, the inhibition on Autotaxin [2] was 54.6%; on Autotaxin [4], 56.2%.

Consider `O=C(COc1cccc(Cl)c1)N1CCN(c2ccc([N+](=O)[O-])cc2)CC1`, for which the IC50 on Autotaxin [1] is 4.6 µM. Further, the inhibition at Autotaxin [2] amounted to 70.6%; on Autotaxin [4], 15.6%.

As for `O=C(COc1ccc(C(F)(F)F)cc1)N1CCN(c2cccc([N+](=O)[O-])c2)CC1`, the IC50 at Autotaxin [1] came out at 4.2 µM. Besides, the inhibition on Autotaxin [2] is 60.4%; on Autotaxin [4], 30.3%.

Regarding `O=C(O)c1cccc(N2CCN(C(=O)COc3cccc(Cl)c3)CC2)c1`, the IC50 at Autotaxin [1] came out at 2.6 µM. Besides, the inhibition on Autotaxin [2] came out at 80%; at Autotaxin [4], 37.1%. Also, the Activity in experiment [3] turned out to be 84.3%; in experiment [5], 96.4%.

Consider `O=C(COc1ccccc1C(F)(F)F)N1CCN(c2cccc([N+](=O)[O-])c2)CC1`, for which the IC50 on Autotaxin [1] stood at 6.7 µM. The inhibition at Autotaxin [2] came out at 56.4%; at Autotaxin [4] it was 7.7%.

With `O=C(O)c1ccccc1N1CCN(C(=O)COc2ccc(Cl)cc2)CC1`, the 50% inhibitory concentration (IC50) on Autotaxin [1] is 6 µM. Also, the inhibition was determined as 74.5% on Autotaxin [2] and 32.1% on Autotaxin [4].

For the origin of these results see ChEMBL document CHEMBL4431364, “Discovery and synthetic optimization of a novel scaffold for hydrophobic tunnel-targeted autotaxin inhibition” (Bioorg Med Chem, 2016).
